Experimental data taken from PMC7508919 (Molecular Therapy Oncolytics, 2020).
“Also recorded” adds a separate entry of the source.

Tests used:
GPR1 [1] = assay: Phage clones binding to GPR1 by ELISA; design: species or system human; settings: versus HEK293 pcDNA cells, Figure 2A
In short: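 A Ph.D.-7 library (diversity 2.8 × 109) was precleared, then panned for five rounds over stable GPR1-overexpressing HEK293 cells (2 × 10^5/well, seeded 24 h). Eluted clones were serially diluted and incubated with GPR1-overexpressing or empty-vector HEK293 cells. Phage ssDNA was then sequenced.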

HEK293 pcDNA cells = assay: Calcium mobilization assay, HEK293 pcDNA cells; format: cell-based; settings: Fluo-4 NW, Figure 2D
In short: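 Stably transfected HEK293 cells carrying empty pcDNA3.0 vector (G418 resistance) served as the control line. Intracellular calcium was read with Fluo-4 NW dye following the kit protocol. Human recombinant chemerin was the agonist and test peptide the antagonist. Three independent experiments, mean ± SD.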

tumor tissue [2] = assay: Histology/IHC of tumor tissue; format: in vivo, nude BALB/c mice
In short: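 Xenograft tumors were fixed in 4% PFA overnight, paraffin-embedded and sectioned. Sections were H&E-stained (×200, ×400) or immunostained for Ki-67, PCNA and vimentin using an IHC kit (×200). Groups were test peptide- or scrambled peptide-treated mice.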

HCC1937 cells [3] = assay: Transwell invasion assay, HCC1937; format: cell-based; settings: Matrigel-coated Transwell, 48 h, Figure S4
In short: (§1)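 Cells (2 × 104) were seeded in serum-free medium with serially diluted test peptide or scrambled peptide into Matrigel-coated upper Transwell chambers. The lower chamber held 10% FBS medium as chemoattractant. Incubation ran 48 h at 37°C, 5% CO2. Non-invaded cells were removed. Invaded cells were methanol-fixed for 10 min, stained with hematoxylin for 30 min, and counted. Three independent experiments, mean ± SD.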

MDA-MB-231 cells [4] = assay: Colony formation assay, MDA-MB-231; format: cell-based; settings: 1 month of treatment, Figure 3B
In short: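 MDA-MB-231-tomato cells were seeded at 1 × 10^3 cells/well in 6-well plates. They were exposed to indicated concentrations of test peptide or scrambled peptide. Fluorescent colonies were counted under a fluorescence microscope.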

MDA-MB-231 cells [5] = assay: Transwell migration assay, MDA-MB-231; format: cell-based; settings: 0.1 μM to 10 μM, 12 h, Figure 4
In short: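 Uncoated Transwell chambers were used. MDA-MB-231 cells were placed in the upper chamber in FBS-free medium with test peptide or scrambled peptide. The lower chamber held 10% FBS medium. Incubation ran 12 h at 37°C, 5% CO2. Unmigrated cells were wiped off. Migrated cells were methanol-fixed for 10 min, hematoxylin-stained for 30 min at RT, and counted by inverted microscopy. Three independent experiments, mean ± SD.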

GPR1 [6] = biological target: T1, GPR1 (Homo sapiens, UniProt P46091); assay: Immunofluorescence colocalization of FITC-LRH7-G5 with GPR1; format: cell-based; settings: breast cancer cells; 1 μM FITC-labeled peptide, 2 h at RT, confocal microscopy
T1 sequence (P46091 1-355): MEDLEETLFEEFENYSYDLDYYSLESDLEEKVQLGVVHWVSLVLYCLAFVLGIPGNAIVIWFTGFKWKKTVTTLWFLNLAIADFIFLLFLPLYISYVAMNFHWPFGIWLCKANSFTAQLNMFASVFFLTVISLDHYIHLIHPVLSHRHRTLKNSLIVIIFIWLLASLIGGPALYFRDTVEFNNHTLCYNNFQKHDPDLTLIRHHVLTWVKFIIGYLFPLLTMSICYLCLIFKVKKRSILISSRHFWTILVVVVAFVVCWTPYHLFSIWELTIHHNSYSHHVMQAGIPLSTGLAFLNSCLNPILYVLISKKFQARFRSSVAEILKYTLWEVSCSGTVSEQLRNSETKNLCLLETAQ

MDA-MB-231 xenograft = MDA-MB-231 xenograft in nude mice; format: in vivo, nude BALB/c mice; settings: MDA-MB-231 nude mice; i.p. daily, 25 days; n = 5–6 per group
In short: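 Female nude BALB/c mice, 4–6 weeks old, receive 7 × 10^6 MDA-MB-231-tomato cells in 100 μL PBS subcutaneously into the left axilla. Serially diluted test peptide or scrambled peptide is injected i.p. daily. Body weight and tumor size are recorded every 3 days, with volume = length × width² × 0.5, and IVIS bioluminescence is imaged twice weekly. Tumors are weighed at sacrifice; mean ± SD.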

HCC1937 cells [7] = assay: MTT cell viability / proliferation, HCC1937; format: cell-based; settings: 1 nM–100 μM, 24, 48 or 72 h, 0.04% FBS, Figure 3A
In short: (§2)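 Log-phase cells (DMEM, 10% FBS) are seeded at 5 × 10^3 cells/well for 24 h, then starved 12 h in 0.04% FBS medium. Serially diluted test peptide or scrambled peptide is added in the same medium. Viability is read by MTT at 24, 48 and 72 h. Mean ± SD of three independent experiments; one-way ANOVA versus 0 μM at each time.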

PI3K/AKT pathway = assay: Western blot of PI3K/AKT pathway; format: cell-based
GPR1 [8] = assay: Calcium mobilization assay, GPR1-expressing cells; format: cell-based, human; settings: Fluo-4 NW, Figure 2D
In short: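 HEK293 cells stably transfected with human GPR1 (pcDNA3.0 vector, G418 resistance), with empty-vector HEK293 as control, grown in DMEM with 10% FBS. […] Fluo-4 NW dye is used following the kit instructions. Reported as mean ± SD of three independent experiments.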

MDA-MB-231 cells [9] = assay: Cell-cycle distribution by flow cytometry; format: cell-based; settings: 24, 48 or 72 h, PI staining, Figure 3C
In short: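 MDA-MB-231 cells (DMEM, 10% FBS, 37°C, 5% CO2) are treated with serially diluted test peptide for 24, 48 or 72 h. Cells are stained with propidium iodide for 30 min at room temperature in the dark. Flow cytometry gives the percentages in G0/G1, S and G2/M. Mean ± SD of three independent experiments; one-way ANOVA versus control phases.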

[10] = Body weight of nude mice, MDA-MB-231 model; format: in vivo, nude BALB/c mice; settings: MDA-MB-231 nude mice; i.p. daily, 25 days; Figure 5F
In short: (§3)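 Female nude BALB/c mice, 4–6 weeks old, were randomised into five groups. Each received MDA-MB-231-tomato or HCC1937-tomato cells (7 × 106 in 100 μL PBS) s.c. into the left axilla. Serially diluted test peptide or scrambled peptide was given i.p. daily for 25 days. Body weight and tumor size were recorded every 3 days, with volume = length × width² × 0.5. IVIS imaging was done twice weekly. Tumors were weighed at sacrifice.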

HCC1937 xenograft = HCC1937 xenograft in nude mice; format: in vivo, nude BALB/c mice; settings: i.p. daily, 25 days, n=5
In short: as §3

TNBC cells = assay: Western blot of cell-cycle, apoptosis and invasion proteins; format: cell-based; settings: immunoblot, Figure 4D
MDA-MB-231 cells [11] = assay: MTT cell viability / proliferation, MDA-MB-231; format: cell-based; settings: 1 nM–100 μM, 24, 48 or 72 h, 0.04% FBS, Figure 3A
In short: as §2

tumor tissue [12] = assay: TUNEL assay of tumor tissue; format: in vivo, nude BALB/c mice; settings: Figure 6C
In short: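 Xenograft tumor tissue was fixed in 4% PFA overnight and paraffin-embedded. Apoptotic cells in sections were detected with a FragEL DNA fragmentation kit (TUNEL) and imaged at ×200. Tumors came from test peptide- or scrambled peptide-treated mice.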

T47D cells = assay: MTT cell viability / proliferation, T47D; format: cell-based; settings: 1 nM–100 μM, 24, 48 or 72 h, 0.04% FBS, Figure 3A
In short: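 T47D cells were maintained in RPMI with 10% FBS. Log-phase cells were seeded at 5 × 10^3 cells/well for 24 h, then starved in 0.04% FBS medium for 12 h. Serial dilutions of test peptide or scrambled peptide in 0.04% FBS medium were added for 24, 48 and 72 h before MTT read-out. Three independent experiments, mean ± SD. One-way ANOVA versus 0 μM at each time point.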

HCC1937 cells [13] = assay: Transwell migration assay, HCC1937; format: cell-based; settings: 12 h, Figure S4
MDA-MB-231 cells [14] = assay: Apoptosis by Annexin V/PI flow cytometry; format: cell-based; settings: 24, 48 or 72 h, Annexin V-FITC/PI, Figure 3D
In short: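 MDA-MB-231 cells were grown in DMEM with 10% FBS at 37°C and 5% CO2. They were treated with serial dilutions of test peptide or scrambled peptide, then stained with FITC-Annexin V and PI for flow cytometry. Annexin V+/PI− (early) plus Annexin V+/PI+ (late) cells were scored as apoptotic. Three independent experiments, mean ± SD, one-way ANOVA.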

[15] = Body weight of nude mice, HCC1937 model; format: in vivo, nude BALB/c mice; settings: i.p. daily, 25 days, Figure S5E
In short: as §3

MDA-MB-231 cells [16] = assay: Transwell invasion assay, MDA-MB-231; format: cell-based; settings: Matrigel-coated Transwell, 48 h, Figure 4
In short: as §1

[17] = test system: receptors CMKLR1 and GPR1; settings: comparison of the two receptors; cited from earlier work
GPR1 [18] = assay: cAMP assay; format: cell-based, human; settings: 10 nM huChemerin, 10 μM forskolin, 30 min at 37°C; mean ± SD, three independent experiments
In short: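 Stable GPR1-transfected and empty-vector HEK293 cells are seeded at 5 × 10^3 cells/well for 24 h. Cells are then exposed to serial dilutions of test peptide alone, forskolin plus chemerin, or forskolin, chemerin and peptide combined. cAMP is measured with a commercial kit.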

GPR1 [19] = biological target: T1, GPR1; settings: cited from earlier work
[20] = Gi class of heterotrimeric G proteins

## MPRLPPA [LRH7-G5]
GPR1 [1]
  binding affinity of phage clones to GPR1: highest affinity
HEK293 pcDNA cells
  effect on calcium mobilization in HEK293 pcDNA cells: did not affect
Tumor tissue [2]; H&E staining, Figure 6A
  tumor necrosis (H&E): exhibited cellular necrosis
Tumor tissue [2]; IHC staining of Ki-67, PCNA, and vimentin, Figure 6B
  tumor cell growth (Ki-67, PCNA, vimentin staining): decreased cell growth
HCC1937 cells [3]
  effect on invasion: significantly suppressed
MDA-MB-231 cells [4]
  effect on colony formation: validated by colony formation assays
MDA-MB-231 cells [5]
  effect on migration: significantly suppressed; also recorded: decreased migration
GPR1 [6]
  colocalization with GPR1: marked colocalization with GPR1
MDA-MB-231 xenograft
  tumor burden: reduced the tumor burden in a dose-dependent manner
HCC1937 cells [7]
  effect on cell growth (MTT): significantly suppressed cell growth in a dose-dependent manner
PI3K/AKT pathway; cocultured with SC-79
  effect of peptide in coculture with AKT phosphorylation activator SC-79: enhanced by the AKT agonist
PI3K/AKT pathway; cocultured with wortmannin
  effect of peptide in coculture with PI3K inhibitor wortmannin: weakened by the PI3K inhibitor
PI3K/AKT pathway; immunoblot
  phosphorylation of AKT: significantly decreased
  phosphorylation of ERK: significantly decreased
GPR1 [8]
  effect on chemerin-induced calcium mobilization: significantly decreased chemerin-induced calcium mobilization
MDA-MB-231 cells [9]
  cell-cycle arrest: arrested MDA-MB-231 cells at the G0/G1 phase boundary
[10]
  mean body weight: did not change significantly
HCC1937 xenograft; compared with control group
  tumor volume: markedly decreased
  tumor weight: markedly decreased
HCC1937 xenograft; dose-dependent, bioluminescence
  tumor growth: substantially suppressed tumor growth
HCC1937 xenograft
  tumor burden: reduced the tumor burden in a dose-dependent manner
TNBC cells; apoptosis regulator
  Bcl-2 level: decreased
  Stat3 level: decreased
TNBC cells; cell-cycle-related protein
  cyclin D level: decreased
TNBC cells; invasion-related
  MMP-2 level: decreased
  MMP-9 level: decreased
  N-cadherin level: decreased
  Snail level: decreased
  vimentin level: decreased
MDA-MB-231 cells [11]
  effect on cell growth (MTT): significantly suppressed cell growth in a dose-dependent manner
Tumor tissue [12]
  cellular apoptosis in tumor (TUNEL): increase in cellular apoptosis; also recorded: induces apoptosis in tumors
T47D cells
  effect on cell growth (MTT): little effect
HCC1937 cells [13]
  effect on migration: significantly suppressed
MDA-MB-231 cells [14]
  induction of apoptosis: induced their apoptosis
[15]
  body weight: did not affect body weight
MDA-MB-231 cells [16]
  effect on invasion: significantly suppressed

## chemerin: human recombinant chemerin, R&D Systems; chemokine-like adipokine, GPR1 ligand
[17]
  binding affinities for CMKLR1 and GPR1: similar
GPR1 [18]
  effect on forskolin-induced cAMP release: suppressed forskolin-induced cAMP release
GPR1 [19]; [20]
  cAMP accumulation on GPR1 activation: inhibition of cyclic adenosine monophosphate (cAMP) accumulation
  p42-p44 MAP kinases phosphorylation on GPR1 activation: phosphorylation of the p42-p44 MAP kinases
GPR1 [19]
  intracellular calcium release on GPR1 activation: intracellular calcium release
